Screening data as filed in PubChem BioAssay.
Hits are enriched below; roughly 4.7% of the tested compounds scored in any of these assays.
MPTP block: blocks calcium-induced mitochondrial swelling | isolated mouse mitochondria, Ca2+ swelling absorbance, 30 min | inhibition, % at 10 µM | 360,000 compounds, 1.4% hits | AID 602449;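 active means inhibition of 50% or more, scaled per plate between neutral and stimulator controls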;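 further: 0% = DMSO wells given calcium and 100% = 1 mM EGTA wells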
GRIN3A LBD mod: NR3A (human) ligand-binding domain modulation; NR3A LBD differential scanning fluorimetry, Tm shift; 0% = protein alone, 100% = glycine-bound protein; 340,000 compounds, 2.5% hits; Tm shift relative to glycine control, % at 25 µM;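 active means melting temperature shift of at least 10% of the positive control shift, at one fixed dose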
MT1-MMP act inh: blocks activation of human MT1-MMP | P50281 | HT1080 RFP-PRO-GFP cells, GFP/RFP ratio fluorescence, overnight; percent of plate control window, DMSO zero | GFP/RFP ratio change, % at 20 µM | 360,000 compounds, 0.061% hits;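 active means GFP/RFP ratio change of at least 30% with cell ATP level not reduced by more than half and red fluorescence within 50% of control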
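Test system: HT1080 RFP-PRO-GFP cells; Benchmarks: DMSO and RFP-L50D-GFP cell wells; Timing: cells overnight before dosing, compound overnight, 37 °C, 5% CO2; Compound: one 20 µM compound dose with 1% DMSO; Read-out: GFP/RFP fluorescence ratio.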
ADAM10 inh: inhibitors of human ADAM10; O14672; recombinant ADAM10, EDANS/DABCYL FRET peptide cleavage, 3 h; inhibition, % at 7 µM; 370,000 compounds, 0.62% hits;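 active means inhibition above a per-campaign cutoff equal to the mean of compounds falling between control-based bounds plus 3 SD, cut at about 20% in these data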;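 further: 0% = DMSO wells while the 100% control is not disclosed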
Target sequence (O14672 214-748 limits assumed): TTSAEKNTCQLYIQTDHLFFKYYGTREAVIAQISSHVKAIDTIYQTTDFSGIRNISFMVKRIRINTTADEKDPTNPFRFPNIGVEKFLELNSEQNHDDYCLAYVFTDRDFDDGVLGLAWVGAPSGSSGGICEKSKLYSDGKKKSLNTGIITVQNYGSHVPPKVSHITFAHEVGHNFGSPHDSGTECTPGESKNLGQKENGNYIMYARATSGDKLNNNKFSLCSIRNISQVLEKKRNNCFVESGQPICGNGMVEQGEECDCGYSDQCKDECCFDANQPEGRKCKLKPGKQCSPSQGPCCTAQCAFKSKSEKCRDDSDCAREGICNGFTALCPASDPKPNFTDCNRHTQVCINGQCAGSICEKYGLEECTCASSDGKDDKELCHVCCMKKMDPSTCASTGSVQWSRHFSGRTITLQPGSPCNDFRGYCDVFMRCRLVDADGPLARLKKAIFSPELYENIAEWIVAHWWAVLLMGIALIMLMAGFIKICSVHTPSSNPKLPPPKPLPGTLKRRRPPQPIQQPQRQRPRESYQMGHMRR
ADAM17 inh: inhibits human ADAM17. recombinant ADAM17, EDANS/DABCYL FRET peptide cleavage. AID 720648. inhibition, % at 6.95 µM. 370,000 compounds, 0.83% hits;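 active means inhibition above the mean of compounds lying between control limits plus 3 SD, set per campaign, cut at about 8.5% in these data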;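 further: 0% = DMSO-only wells as the low control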
SKN-1 block: C. elegans SKN-1 inhibition; C. elegans VP596 Pgst-4::GFP/RFP ratio, acrylamide-induced, 24 h; inhibition, % at 21.8 µM; 360,000 compounds, 0.49% hits; AID 624304;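 active means interference check ratio from 0.5 to 1.5 plus GFP to RFP signal ratio inhibition reaching or exceeding a fixed threshold, cut at about 30% in these data, passing the limit was not always enough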
MPTP counter: Rhodamine 123 counter-screen of mitochondrial pore hits; shares compounds with MPTP block; isolated mitochondria, membrane potential, Rhodamine 123 fluorescence; inhibition, % at 10 µM; 5,000 compounds, 78% hits; in the data active means inhibition above about 22%;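 further: 0% = DMSO vehicle and 100% = positive control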
Starred values were filed as active, the others as inactive; i = inactive; . = not tested or not shown.

SMILES | MPTP block | GRIN3A LBD mod | MT1-MMP act inh | ADAM10 inh | ADAM17 inh | SKN-1 block | MPTP counter
COc1ccc([C@H]2CC(=O)C=C(c3ccnc4ccc(Cl)cc34)C2)cc1 | 89* | -6 | 20 | 11 | 6 | 3 | 99*
O=C(NCCN1C(=O)S/C(=C\c2ccc(Cl)c(Cl)c2)C1=O)C1COc2ccccc2O1 (configuration not stated) | 99* | 1 | 0 | 0 | -8 | -5 | 92*
CCn1nnnc1SCC(=O)NNC(=O)C1CCCCC1 | 0 | 1 | -2 | 4 | -6 | 26 | .
CCCCn1c(/C=N/Nc2nc3ccccc3[nH]2)nc2ccccc21 | 100* | -5 | 7 | -1 | 3 | 4 | 84*
CC1CCCN(c2ccc(C(=O)Nc3ccc4c(c3)OCO4)cc2[N+](=O)[O-])C1 (configuration not stated) | 58* | -2 | 8 | 19 | 6 | 11 | 43*
CN(C)S(=O)(=O)c1cccc(NC(=S)N/N=C/c2cc(Br)ccc2O)c1 | 100* | 12* | -14 | -18 | -3 | 5 | 38*
O=C(Nc1ccc(Cl)c(Cl)c1)Nc1ccccc1NS(=O)(=O)c1cccs1 | 87* | 34* | -3 | 7 | 2 | 16 | 92*
O=C(Nc1ccc(Cl)cc1)Nc1cccnc1 | 64* | 13* | 1 | -4 | -5 | -4 | 83*
Cc1cc2oc3cc(NCCC4CCCN4C)ccc3c(=O)c2cc1C (configuration not stated) | 94* | -10 | 7 | i | i | 6 | -23
COc1ccc(OCc2nc3ccc(S(=O)(=O)Nc4ccccc4Cl)cc3[nH]2)cc1 | 0 | -5 | 3 | -6 | -2 | -1 | .
Cc1ccc(NC(=O)c2ccccc2)cc1C | -2 | -1 | 2 | -6 | -4 | 20 | .
CCN(CC)S(=O)(=O)c1ccc(Cl)c(C(=O)Nc2ccc(Cl)cc2[N+](=O)[O-])c1 | 91* | -5 | -14 | 6 | 5 | 10 | 92*
COc1ccc(NS(=O)(=O)c2ccc(N/N=C(\C)c3ccncc3)c([N+](=O)[O-])c2)cc1 | 68* | 21* | -3 | -1 | -4 | -2 | 20*
Cc1cc(NC(=O)CSc2nc(Cc3ccc(O)cc3)c(C)[nH]2)no1 | -1 | -2 | 5 | -5 | -3 | -8 | .
COc1ccc(-c2cc(Cl)cc3c(=O)c4ccccc4n(C)c23)cc1F | 1 | -5 | -5 | -7 | -9 | 0 | .
Cc1nnc2ccc(Oc3ccc(-c4ccccc4)cc3)nn12 | 74* | -5 | 2 | 5 | -7 | -12 | 66*
O=C(CC1C[C@H](C(=O)N2CCCCC2)[C@@]2(CCc3ccccc3)c3[nH]c4ccccc4c3CCN2C1=O)NCCC1=CCCCC1 (some centres not stated) | 2 | 0 | -11 | -8 | -1 | 10 | .
O=C(N/N=C/c1ccc([N+](=O)[O-])o1)c1cc2c(ccc3ccccc32)o1 | -1 | -10 | -9 | -8 | -1 | -12 | .
O=C(Cc1c[nH]c2ccccc12)N/N=C/c1ccc(F)cc1 | 1 | -5 | 4 | 0 | -1 | 4 | .
O=C(Nc1ccc(Br)cn1)c1coc(=O)c(Br)c1 | 3 | 1 | -2 | -112 | -47 | -26 | .
CC1(C)CC(N2CCN(c3ccccc3)CC2)=CC(=[N+]2CCCC2)C1 | 2 | -2 | -5 | -2 | -2 | 3 | .
O=[N+]([O-])c1cc([N+](=O)[O-])c2cccnc2c1Oc1ccccc1O | 70* | -11 | 9 | 2 | 3 | -2 | 80*
CCCCCCCCCCCCCCCC[n+]1cccc2ccccc21 | 76* | 39* | -45 | 10 | 0 | 53* | 102*
Fc1ccccc1-c1nc(NCc2ccco2)c2ccccc2n1 | 5 | -6 | 0 | 5 | 0 | 5 | .
Cc1cc(C)c2nc(C)cc(N/N=C/c3ccc(O)cc3)c2c1 | 7 | 5 | -30 | -12 | -5 | -14 | .
Cc1occc1-c1nnc(SCC(=O)Nc2nc(C(C)(C)C)cs2)o1 | 94* | -1 | -7 | 3 | -1 | 4 | 90*
Cc1ccc(S(=O)(=O)Nc2cccnc2)cc1 | 1 | 1 | 3 | -9 | -2 | -2 | .
Nc1nc2ccccc2cc1C(=O)NCc1ccc(-c2ccccc2)cc1 | 106* | . | 13 | -47 | -12 | -7 | 103*
O=C(CN1C(=O)C(c2ccc(F)cc2)=NC12CCCC2)Nc1ccc(F)cc1 | 60* | -4 | 4 | 8 | 3 | 11 | 53*
